Test results from ChEMBL document CHEMBL4219052, “Synthesis and biological evaluation of 6-substituted-5-fluorouridine ProTides” (Bioorg Med Chem, 2018).

What was measured:
MCF7 = experiment: Cytotoxicity against human MCF7 cells after 72 hrs by MTS assay; format: functional, cell-based; conditions: MCF7, 72 h
How it was run: (§1)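 Commercial screen: tumour cells seeded at 0.5 to 100 x 10³ cells/well the day before dosing, then exposed 72 h to compound in duplicate, 9 serial 3.16-fold dilutions from 198 µM top concentration. MTS added for a further 4 h at 37 °C, absorbance read; IC50 taken as 50% inhibition of viability by curve fitting.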

HEL 92.1.7 = experiment: Cytotoxicity against human HEL 92.1.7 cells after 72 hrs by MTS assay; format: functional, cell-based; conditions: HEL 92.1.7, 72 h; how it was run: as §1
[1] = Cytotoxicity against human Hs445 cells after 72 hrs by MTS assay; format: functional, cell-based; conditions: Hs 445, 72 h; how it was run: as §1
MIA PaCa-2 = experiment: Cytotoxicity against human MIAPaCa2 cells after 72 hrs by MTS assay; format: functional, cell-based; conditions: MIA PaCa-2, 72 h; how it was run: as §1
SW-620 = experiment: Cytotoxicity against human SW620 cells after 72 hrs by MTS assay; format: functional, cell-based; conditions: SW-620, 72 h; how it was run: as §1
Chikungunya virus = experiment: Antiviral activity against Chikungunya virus infected in African green monkey Vero cells assessed as reduction in virus-induced cytopathic effect pretreated for 1 hr followed by viral infection measured after 3 days by crystal violet staining based assay; format: functional, organism-based
[2] = Cytotoxicity against African green monkey Vero cells measured after 3 days by CelltiterGlo luminescence assay; format: cell-based; conditions: chlorocebus sabaeus
How it was run: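 Vero cells seeded and left overnight; growth medium then replaced by serial compound dilutions, added in triplicate; medium-only wells defined 0% cytotoxicity. On day 3 cells were lysed and ATP content measured by luciferase luminescence (CellTiter-Glo); CC50 obtained from a 4-PL curve fit.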

RL = experiment: Cytotoxicity against human RL cells after 72 hrs by MTS assay; format: functional, cell-based; how it was run: as §1
MV4-11 = experiment: Cytotoxicity against human MV411 cells after 72 hrs by MTS assay; format: functional, cell-based; conditions: MV4-11, 72 h; how it was run: as §1
Carboxypeptidase Y [3] = biological target: T1, Carboxypeptidase Y (Saccharomyces cerevisiae (strain ATCC 204508 / S288c) (Baker's yeast), UniProt P00729); experiment: Prodrug activation assessed as yeast carboxypeptidase Y mediated (2S)-2-((((2R,3S,4R,5R)-5-(6-azido-5-fluoro-2,4-dioxo-3,4-dihydropyrimidin-1(2H)-yl)-3,4-dihydroxytetrahydrofuran-2-yl)methoxy)(hydroxy)phosphorylamino)propanoic acid formation at pH 7.6 measured within 60 mins by 31P NMR analysis; conditions: pH 7.6, 1 h
T1 sequence (P00729 whole entry): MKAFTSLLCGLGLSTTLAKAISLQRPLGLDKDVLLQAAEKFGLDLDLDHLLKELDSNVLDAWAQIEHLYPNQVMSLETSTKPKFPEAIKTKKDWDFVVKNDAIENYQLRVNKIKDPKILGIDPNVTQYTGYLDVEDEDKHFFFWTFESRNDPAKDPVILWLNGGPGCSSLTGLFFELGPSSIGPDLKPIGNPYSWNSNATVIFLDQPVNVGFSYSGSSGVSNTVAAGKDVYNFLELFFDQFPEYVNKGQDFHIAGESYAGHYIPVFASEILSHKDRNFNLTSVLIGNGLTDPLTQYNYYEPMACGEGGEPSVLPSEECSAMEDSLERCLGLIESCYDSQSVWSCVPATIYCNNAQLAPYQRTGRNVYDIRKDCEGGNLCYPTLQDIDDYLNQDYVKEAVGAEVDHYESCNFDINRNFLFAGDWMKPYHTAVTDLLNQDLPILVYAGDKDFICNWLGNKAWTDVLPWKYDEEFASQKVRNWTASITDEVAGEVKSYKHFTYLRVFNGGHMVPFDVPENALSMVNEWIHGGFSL
How it was run: (§2)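 ProTide (5.0 mg) dissolved in acetone-d6 (0.15 mL) plus Trizma buffer pH 7.6 (0.30 mL), treated with carboxypeptidase Y; conversion followed by ³¹P NMR over 14 h.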

[4] = Half life in acetone d6 at pH 7.6 Trizma buffer by 31P NMR analysis; format: physicochemical; conditions: Trizma buffer with acetone-d6, pH 7.6; how it was run: as §2
Carboxypeptidase Y [5] = biological target: T1, Carboxypeptidase Y; experiment: Prodrug activation assessed as yeast carboxypeptidase Y mediated (2S)-2-((((2R,3S,4R,5R)-5-(6-azido-5-fluoro-2,4-dioxo-3,4-dihydropyrimidin-1(2H)-yl)-3,4-dihydroxytetrahydrofuran-2-yl)methoxy)(phenoxy)phosphorylamino)propanoic acid formation at pH 7.6 measured within 10 mins by 31P NMR analysis; conditions: pH 7.6, 10 min; how it was run: as §2
Carboxypeptidase Y [6] = biological target: T1, Carboxypeptidase Y; experiment: Prodrug activation assessed as yeast carboxypeptidase Y mediated diastereoisomer formation at pH 7.6 by 31P NMR analysis; how it was run: as §2

| SMILES | IC50 (MCF7) [µM] | IC50 (HEL 92.1.7) [µM] | IC50 [1] [µM] | IC50 (MIA PaCa-2) [µM] | IC50 (SW-620) [µM] | EC50 (Chikungunya virus) [µM] | CC50 at 72 h [2] [µM] | IC50 (RL) [µM] | IC50 (MV4-11) [µM] | Drug metabolism (Carboxypeptidase Y [3]) [ppm] | half-life [4] [min] | Drug metabolism (Carboxypeptidase Y [5]) [ppm] | Drug metabolism (Carboxypeptidase Y [6]) [ppm] |
| --- | --- | --- | --- | --- | --- | --- | --- | --- | --- | --- | --- | --- | --- |
| CCCCCCOC(=O)[C@H](C)NP(=O)(OC[C@H]1O[C@@H](n2c(C)c(F)c(=O)[nH]c2=O)[C@H](O)[C@@H]1O)Oc1ccccc1 (stereo partly specified) | > 50 | > 50 | > 50 | > 50 | > 50 | > 200 | > 200 | > 50 | > 50 | – | – | – | – |
| C[C@H](NP(=O)(O)OC[C@H]1O[C@@H](n2c(N=[N+]=[N-])c(F)c(=O)[nH]c2=O)[C@H](O)[C@@H]1O)C(=O)O | – | – | – | – | – | – | – | – | – | 7.17 | < 5 | – | – |
| Cc1c(F)c(=O)[nH]c(=O)n1[C@@H]1O[C@H](COP(=O)(N[C@@H](C)C(=O)OCC(C)(C)C)Oc2cccc3ccccc23)[C@@H](O)[C@H]1O (stereo partly specified) | > 50 | > 50 | > 50 | > 50 | > 50 | > 200 | 81.3 | > 50 | > 50 | – | – | – | – |
| C[C@H](NP(=O)(OC[C@H]1O[C@@H](n2c(N=[N+]=[N-])c(F)c(=O)[nH]c2=O)[C@H](O)[C@@H]1O)Oc1ccccc1)C(=O)O (stereo partly specified) | – | – | – | – | – | – | – | – | – | – | – | 4.68 to 4.87 | – |
| CCCCCOC(=O)[C@H](C)NP(=O)(OC[C@H]1O[C@@H](n2c(I)c(F)c(=O)[nH]c2=O)[C@H](O)[C@@H]1O)Oc1ccccc1 (stereo partly specified) | 7.83 | 0.5 | 2.6 | 1.31 | 1.12 | – | – | 0.8 | 0.2 | – | – | – | – |
| CCCCCCOC(=O)[C@H](C)NP(=O)(OC[C@H]1O[C@@H](n2c(N=[N+]=[N-])c(F)c(=O)[nH]c2=O)[C@H](O)[C@@H]1O)Oc1cccc2ccccc12 (stereo partly specified) | 31 | 10 | 6 | 24 | 21 | – | – | 9 | 6.2 | – | – | – | – |
| CCCCCCOC(=O)[C@H](C)NP(=O)(OC[C@H]1O[C@@H](n2c(N=[N+]=[N-])c(F)c(=O)[nH]c2=O)[C@H](O)[C@@H]1O)Oc1ccccc1 (stereo partly specified) | > 50 | 39 | 18 | > 50 | 38 | – | – | 20 | 9 | – | – | – | 3.64 to 3.82 |
| Cc1c(F)c(=O)[nH]c(=O)n1[C@@H]1O[C@H](COP(=O)(N[C@@H](C)C(=O)OCc2ccccc2)Oc2ccccc2)[C@@H](O)[C@H]1O (stereo partly specified) | > 50 | > 50 | > 50 | > 50 | > 50 | – | – | > 50 | > 50 | – | – | – | – |
| Cc1c(F)c(=O)[nH]c(=O)n1[C@@H]1O[C@H](COP(=O)(N[C@@H](C)C(=O)OCc2ccccc2)Oc2cccc3ccccc23)[C@@H](O)[C@H]1O (stereo partly specified) | > 50 | > 50 | > 50 | > 50 | > 50 | > 200 | > 200 | > 50 | > 50 | – | – | – | – |
| C[C@H](NP(=O)(OC[C@H]1O[C@@H](n2c(I)c(F)c(=O)[nH]c2=O)[C@H](O)[C@@H]1O)Oc1ccccc1)C(=O)OC1CCCCC1 (stereo partly specified) | 8.12 | 4.1 | 3.8 | 4.57 | 4.84 | – | – | 2.6 | 0.74 | – | – | – | – |
